High-throughput results (PubChem)
In the library only some 1.9% were active in any assay of this set; here they are far more common.
CHRM5 agonist – human M5 muscarinic receptor agonists, primary screen, CHO-K1 cells, Fluo-8 calcium fluorescence; Muscarinic acetylcholine receptor M5 (Homo sapiens), P08912; CHO-K1 hM5 cells; 0% DMSO wells, 100% maximal acetylcholine response; activation, % at 3 µM; actives 0.19% (n = 360,000); AID 624037, 2012;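 active = activation above the run's mean over test compounds plus 3 SD, cut at about 23% in these data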;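 note: signal is peak over basal fluorescence ratio across the kinetic read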
M5 PAM – human M5 muscarinic receptor positive allosteric modulators, primary screen, CHO-K1 cells, Fluo-8 calcium fluorescence; Muscarinic acetylcholine receptor M5 (Homo sapiens), P08912; CHO-K1 hM5, ACh EC20 PAM; 0% = ACh EC20, 100% = ACh EC100; activation, % at 3 µM; actives 0.3% (n = 360,000); AID 624038, 2012;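 active = activation above the run cutoff, the mean activation of all test compounds plus 3 SD, cut at about 18% in these data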
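Measured by: Fluo-8 calcium fluorescence; material: human M5 receptor in CHO-K1 cells; schedule: Post-acetylcholine fluorescence recording 140 s; benchmarks: low control EC20 acetylcholine (0%), high control EC100 acetylcholine (100%); read-out: Max/basal fluorescence ratio as % of EC20–EC100 ACh window; compound: single dose, 3 µM nominal final test concentration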
CHRM4 PAM – human M4 muscarinic receptor positive allosteric modulators, primary screen, CHO-K1 cells, Fluo-8 calcium fluorescence | CHO-K1 hM4/Gqi5, ACh EC20; 0% = ACh EC20, 100% = maximal ACh | activation, % at 3 µM | actives 0.4% (n = 360,000) | AID 624126, 2012;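 active = activation above its plate's cutoff, the mean activation of sample wells plus 3 SD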
Target sequence (P08173 whole entry, looked up): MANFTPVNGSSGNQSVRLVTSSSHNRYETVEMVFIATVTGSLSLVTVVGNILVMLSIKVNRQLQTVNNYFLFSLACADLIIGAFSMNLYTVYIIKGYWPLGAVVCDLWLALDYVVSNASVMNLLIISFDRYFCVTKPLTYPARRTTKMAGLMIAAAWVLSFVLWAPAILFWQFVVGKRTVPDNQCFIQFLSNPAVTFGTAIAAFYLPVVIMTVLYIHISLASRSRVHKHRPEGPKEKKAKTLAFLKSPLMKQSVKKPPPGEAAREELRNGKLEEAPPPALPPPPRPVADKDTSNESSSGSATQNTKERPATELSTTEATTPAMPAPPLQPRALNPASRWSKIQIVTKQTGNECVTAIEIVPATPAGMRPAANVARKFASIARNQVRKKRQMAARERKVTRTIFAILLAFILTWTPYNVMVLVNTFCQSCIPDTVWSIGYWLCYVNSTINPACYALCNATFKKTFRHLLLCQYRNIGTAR
CHRM4 agonist – human M4 muscarinic receptor agonists, primary screen, CHO-K1 cells, Fluo-8 calcium fluorescence. AID 624127, 2012. Muscarinic acetylcholine receptor M4 (Homo sapiens), P08173. CHO-K1 hM4/Gqi5; vehicle 0%, full acetylcholine response 100%. actives 0.14% (n = 360,000). activation, % at 3 µM;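 active = activation above the run mean over all test wells plus 3 SD, cut at about 32% in these data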;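 note: peak over basal fluorescence ratio per well then scaled between controls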
M4 antag – human M4 muscarinic receptor antagonists, primary screen, CHO cells, Fluo-8 calcium fluorescence; Muscarinic acetylcholine receptor M4 (Homo sapiens), P08173; CHO-hM4 cells, ACh EC80; inhibition, % at 3 µM; actives 0.73% (n = 360,000); AID 624125, 2012;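 active = inhibition above its plate's cutoff, the mean inhibition of sample wells plus 3 SD, cut at about 27% in these data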
M5 antag – human M5 muscarinic receptor antagonists, primary screen, CHO cells, Fluo-8 calcium fluorescence; CHO-hM5 cells, ACh EC80; inhibition, % at 3 µM; actives 0.59% (n = 360,000);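 active = inhibition above a per-plate cutoff, the mean of that plate's test compounds plus 3 SD, cut at about 27% in these data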
Numbers stand for hits; . = inactive.

SMILES	CHRM5 agonist	M5 PAM	CHRM4 PAM	CHRM4 agonist	M4 antag	M5 antag
C=CCn1c(SCC(=O)NCCC2=CCCCC2)nc2ccc(Cl)cc2c1=O	.	30	.	.	.	.
CN(C(=O)COC(=O)CNC(=O)c1ccccc1F)C1CCCCC1	.	.	23	.	.	.
c1cc2c(cc1C1=NNC(=NC3CC3)SC1)OCCO2	.	.	.	.	.	100
COc1ccc(CC(C)CC(=O)NCCc2ccc(OC)c(OC)c2)cc1 (stereo unspecified)	.	.	.	.	.	.
CCN1CCCC(OC(=O)C(c2ccccc2)c2ccccc2)C1 (stereo unspecified)	.	.	.	.	32.1	57.3
CC(C)c1ccc(NC(=O)C2(C)Cc3c(-c4cccc(C(F)(F)F)c4)ccnc3O2)cc1 (stereo unspecified)	.	.	.	.	.	.
Cc1n[nH]c2ccccc2c1=O	.	.	.	.	.	.
CCOC(=O)c1ccc(NC(=O)c2ncn3c2C(=O)NC[C@H]3C)cc1	.	.	.	.	.	.
COc1ccc(NS(=O)(=O)c2ccc(O)c(NC(=O)c3ccc(S(=O)(=O)N4CCCC4)cc3)c2)cc1	.	.	.	.	.	.
CCOc1ccc(Nc2nc3ccccc3n2C)cc1	.	.	.	.	.	.
COc1ccc2c(c1)C(c1ccccc1)NC(=O)C2 (stereo unspecified)	.	.	.	.	.	.
Cc1cc(C)c2c(N)c(C(=O)NN)sc2n1	.	.	.	.	.	.
CCC(C(=O)NC(C)(C)C)N(Cc1ccco1)C(=O)CNS(=O)(=O)c1ccc(OC)cc1 (stereo unspecified)	.	.	.	.	.	.
CCOc1ccc(Nc2cc(C)nc3c(C)cccc23)cc1	.	19.8	.	.	.	.
Cc1cccc(N2CC(O)(c3cccs3)[N+]3=C2CCCC3)c1C (stereo unspecified)	.	.	.	.	30	.
CCC(O)C1CCN(C(=O)c2cc(COc3ccc4ncccc4c3)on2)CC1 (stereo unspecified)	.	.	.	.	.	35
C=C(C)c1cccc(C(C)(C)NC(=O)Nc2ccc(OC)nc2)c1	.	.	.	.	.	.
O=C(CSc1nc2ccccc2c(=O)n1Cc1ccco1)N1CCCCCC1	.	.	.	.	.	.
CCOC(=O)C1(C)CCCN1C(=O)c1cncc(Br)c1 (stereo unspecified)	.	.	.	.	.	.
COc1ccc(CNC(=O)C2CC(c3ccc(F)cc3)=NO2)cc1 (stereo unspecified)	.	.	36	.	.	.
O=C(CCN1C(=O)S/C(=C\c2ccc(F)cc2)C1=O)Nc1ccc(C(=O)O)c(O)c1	.	.	17	.	.	.
Cc1ccc(NS(=O)(=O)c2ccc(C(=O)N3CC(C)OC(C)C3)cc2)cc1 (stereo unspecified)	31	.	.	.	.	.
Cc1ccc(NC(=S)NC2CCSc3ccccc32)cc1 (stereo unspecified)	.	.	.	.	75	49
CC(=O)N1c2ccc(S(=O)(=O)N3CCC(C(=O)N4CCC(C)CC4)CC3)cc2CC1C (stereo unspecified)	.	.	.	.	.	.
Cc1noc(C)c1S(=O)(=O)NCCN1CCN(c2ccccc2)CC1	.	.	17.5	.	.	.
SMILES	CHRM5 agonist	M5 PAM	CHRM4 PAM	CHRM4 agonist	M4 antag	M5 antag
CCNC(=S)Nc1cc(Cl)ccc1Oc1ccccc1	.	.	.	.	.	.
Cc1ccc(C(C(=O)NCc2ccc(F)cc2)N(CCCO)C(=O)C2COc3ccccc3O2)o1 (stereo unspecified)	.	.	.	.	41	.
O=C1CCCc2c1nc(-c1ccc(F)cc1)n2O	.	20	.	.	.	.
CC(C)CN(C(=O)CSc1nc2ccccc2c(=O)[nH]1)c1c(N)n(CC(C)C)c(=O)[nH]c1=O	.	.	24	.	.	.
O=C(NCc1ccco1)c1ccc2c(c1)C(=O)N(C1CCCCC1)C2=O	.	.	32	.	.	.
CCOC(=O)c1c(C)nc2sc3c(=O)n(-c4ccc(C)cc4)cnc3c2c1-c1ccc(OC)cc1	.	.	.	.	.	.
CCOC(=O)c1cc(-c2cccs2)[nH]n1	.	.	.	.	.	.
Cc1csc(NC(=O)CSc2nnc(-c3ccoc3C)o2)n1	.	.	.	.	.	.
CN(CC(=O)Nc1cccc(C#N)c1)Cc1ccc(Cl)cc1	.	.	.	.	.	.
CC(C)N(CC#CCC(O)(c1ccccc1)c1ccccc1)CCO	.	.	.	.	.	.
CCS(=O)(=O)N1CCN(c2ncnc3sc(C)c(C)c23)CC1	.	.	21.3	.	.	.
CCC(C)C(NC(=O)C1CCC(C)CC1)C(=O)NC(C(=O)OC)C(C)C (stereo unspecified)	.	.	20	.	.	.
COc1ccc(S(=O)(=O)NNC(=O)Cc2csc(C)n2)cc1[N+](=O)[O-]	.	.	.	.	.	.
Cc1ccc(CN2CCNC(=O)C2CC(=O)N(C)C(C2CC2)C2CC2)o1 (stereo unspecified)	.	.	.	.	.	.
CCn1c(CN2CCC(C)CC2)nc2cc(S(=O)(=O)N3CCCCC3)ccc21	.	.	.	.	.	.
CCCCOC1NC(=O)NC(=O)C1(F)C(=O)OCC (stereo unspecified)	.	.	.	.	.	.
COc1cc(C2NC(=O)N(C)C(C)=C2C(=O)OCc2ccccc2)cc(Br)c1O (stereo unspecified)	.	.	14	.	.	.
CC(=O)c1cc2c(C)c(C(=O)c3ccccc3)oc2cc1O	.	.	.	.	.	.
CCC(C)NC(=O)C(NS(=O)(=O)c1cccc2nsnc12)c1ccccc1 (stereo unspecified)	.	35	.	.	.	.
CCOC(=O)c1cn(CC#N)c2cc(F)c(F)cc2c1=O	.	.	24.2	.	.	.
CN1CCN(C(=O)/C=C/c2cn(-c3ccccc3)nc2-c2ccc3c(c2)OCCO3)CC1	.	19	.	.	.	.
CC(C)(C)n1nnnc1C(c1ccccc1OC(F)(F)F)N1CCN(C/C=C/c2ccccc2)CC1 (stereo unspecified)	.	.	.	.	.	.
C1=C(c2ccc(-c3ccccc3)cc2)Nc2ncnn2C1c1ccco1 (stereo unspecified)	52.5	.	.	61.7	27.3	.
CCC(C)(C)n1nnnc1C(c1ccc(Cl)cc1)N1CCN(C)CC1 (stereo unspecified)	.	.	20	.	.	.
COCCCn1c(SCC(N)=O)nnc1-c1ccccc1	.	.	.	.	.	.
